Measured values from ChEMBL document CHEMBL1157407, “Inhibitors of bacterial multidrug efflux pumps from the resin glycosides of Ipomoea murucoides” (2008).
Values after ≈ are worked out from the molar mass of the structure shown.

How the values were obtained:
Assay type in all cases: functional
[1] = test system: HeLa; assay: Cytotoxicity against human HeLa cells after 72 hrs; settings: read-out: ED50 (the source's name)
Summary of the method: (§1)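 Cells grown in RPMI 1640 with 10% fetal bovine serum at 37 °C, 5% CO2, humidified. Log-phase cells treated in triplicate with test samples at 0.16–20 μg/mL for 72 h. Growth read by the NCI sulforhodamine method. ED50 is the dose inhibiting 50% of control growth, estimated from a semilog plot of concentration against percentage of viable cells.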

[2] = test system: HEp-2; assay: Cytotoxicity against human Hep2 cells after 72 hrs; settings: HEp-2, 72 h, read-out: ED50 (the source's name); summary of the method: as §1
[3] = test system: Staphylococcus aureus; assay: Antimicrobial activity against epidemic methicillin-resistant Staphylococcus aureus 15 containing mecA gene
Summary of the method: (§2)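 Broth microdilution MIC per NCCLS guidelines, at least in duplicate, in cation-adjusted Mueller-Hinton broth (20 mg/L Ca2+, 10 mg/L Mg2+). Strains grown on nutrient agar first. Inoculum 5×10^5 cfu prepared in 0.9% saline against a McFarland standard. Compounds dissolved in DMSO, 2-fold serial dilutions, final 1–512 µg/mL (DMSO ≤3.125% v/v). MIC taken as lowest concentration with no visible growth.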

[4] = test system: Staphylococcus aureus; assay: Antimicrobial activity against methicillin-resistant Staphylococcus aureus XU212; summary of the method: as §2
[5] = test system: KB; assay: Cytotoxicity against human KB cells after 72 hrs; settings: read-out: ED50 (the source's name); summary of the method: as §1
[6] = test system: Staphylococcus aureus; assay: Antimicrobial activity against multidrug-resistant Staphylococcus aureus over expressing NorA MDR efflux pump; summary of the method: as §2
[7] = test system: Staphylococcus aureus; assay: Antimicrobial activity against Staphylococcus aureus ATCC 25923
Summary of the method: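 Broth microdilution MIC per NCCLS guidelines, at least in duplicate. Inoculum 5×10^5 cfu prepared in 0.9% saline against a McFarland standard. Cation-adjusted Mueller-Hinton broth with 20 mg/L Ca2+ and 10 mg/L Mg2+. Compounds dissolved in DMSO, then 2-fold serial dilutions, final 1–512 μg/mL; DMSO at most 3.125% v/v. MIC is the lowest concentration giving no visible growth.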

Row | Compound | EC50 [1] [µg/mL] | EC50 [2] [µg/mL] | MIC [3] [µg/mL] | MIC [4] [µg/mL] | EC50 [5] [µg/mL] | MIC [6] [µg/mL] | MIC [7] [µg/mL]
1 | CCCCC[C@H]1CCCCCCCCCC(=O)O[C@H]2[C@@H](O)[C@H](O[C@H]3[C@H](O1)O[C@H](C)[C@H](O)[C@@H]3O)O[C@@H](C)[C@@H]2O[C@@H]1O[C@@H](C)[C@H](O[C@@H]2O[C@@H](C)[C@H](OC(=O)[C@@H](C)CC)[C@@H](O)[C@H]2O)[C@@H](O[C@@H]2O[C@@H](C)[C@H](O)[C@@H](O)[C@H]2O)[C@H]1OC(=O)[C@@H](C)CC [STOLONIFERIN I] | > 20 | > 20 | 512 (≈ 444 µM) | 256 (≈ 222 µM) | > 20 | 64 (≈ 55.5 µM) | > 512
2 | CCCCC[C@H]1CCCCCCCCCC(=O)O[C@H]2[C@H](O)[C@@H](CO)O[C@@H](O[C@H]3[C@H](O1)O[C@H](C)[C@H](O)[C@@H]3O)[C@@H]2O[C@@H]1O[C@@H](C)[C@H](OC(=O)[C@@H](C)CC)[C@@H](O[C@@H]2O[C@@H](C)[C@H](O)[C@@H](O)[C@H]2O)[C@H]1OC(=O)[C@@H](C)CC [TRICOLORIN A] | 4.7 (≈ 4.59 µM) | 1.6 (≈ 1.56 µM) | 4 (≈ 3.91 µM) | 8 (≈ 7.82 µM) | 1 (≈ 0.977 µM) | 8 (≈ 7.82 µM) | 16 (≈ 15.6 µM)
3 | CCCCC[C@H]1CCCCCCCCCC(=O)O[C@H]2[C@H](O)[C@@H](CO)O[C@@H](O[C@H]3[C@H](O1)O[C@H](C)[C@@H](O)[C@@H]3O)[C@@H]2O[C@@H]1O[C@@H](C)[C@H](OC(=O)[C@@H](C)CC)[C@@H](O[C@@H]2O[C@@H](C)[C@H](O)[C@@H](O)[C@H]2O)[C@H]1OC(=O)[C@@H](C)CC [TRICOLORIN E] | > 20 | > 20 | 8 (≈ 7.82 µM) | 8 (≈ 7.82 µM) | > 20 | 8 (≈ 7.82 µM) | 16 (≈ 15.6 µM)
